What is called Cmax is the peak of the concentration-time curve. One may read the IC50 as the concentration that gives 50% inhibition.

The source of these data is ChEMBL document CHEMBL4765238, “Structure-Based Discovery and Optimization of Benzo[ d]isoxazole Derivatives as Potent and Selective BET Inhibitors for Potential Treatment of Castration-Resistant Prostate Cancer (CRPC)” (J Med Chem, 2018).

Each structure is given as a SMILES string. The source made the active and inactive calls. No cut-off for these calls is given here.

The test system of data set [1] is 22Rv1. In words: Inhibition of BET bromodomain in human 22Rv1 cells assessed as suppression of AR-V7 protein expression at 1 to 16 uM incubated for 48 hrs by western blot analysis. The class given is cell-based. The settings on record: dose 1-16 µM. Background: In western blotting, separated proteins are transferred to a membrane and probed.
The nature of data set [2]: Cmax in Sprague-Dawley rat at 2 mg/kg, iv by LC/MS analysis. The class given is ADME, organism-based. Also on record: route intravenous, dose 2 mg/kg. The conditions noted are these: in vivo. An outline of the steps:
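Sprague-Dawley rats dosed iv at 2 mg/kg (a separate oral arm received 10 mg/kg); plasma exposure parameters derived from the concentration–time profile.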

In data set [3] the test system is 22Rv1. In words: Inhibition of BET bromodomain in human 22Rv1 cells assessed as suppression of full-length androgen receptor protein expression at 1 to 16 uM incubated for 48 hrs by western blot analysis. The data set is classed as cell-based. The conditions noted are these: dose 1-16 µM.
Another data set has as its system DU-145. In words: Antiproliferative activity against AR-negative human DU-145 cells assessed as reduction in cell viability incubated for 72 hrs by cell-titer glo assay. The data set is classed as functional, cell-based. The settings on record: DU-145, 72 h.
The test system of data set [4] is LNCaP. In words: Inhibition of BET bromodomain in human LNCaP cells assessed as suppression of TMPRSS2 mRNA expression at 5 uM incubated for 48 hrs by SYBR green dye based qRT-PCR analysis. The data set is classed as cell-based. A digest of the protocol: (§1)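 LNCaP or VCaP cells exposed to vehicle (DMSO) or compound at 5 µM for 48 h; mRNA levels measured by qRT-PCR; mean ± s.e.m., n = 3; two-tailed Student's t-test.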

The test system of data set [5] is LNCaP C4-2B. In words: Inhibition of colony formation in human LNCaP C4-2B cells incubated for 14 days by crystal violet staining based assay. The conditions noted are these: dose 0.5-2 µM, time 14.0 day. The class given is functional, cell-based. A digest of the protocol: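 C4-2B cells cultured with vehicle (DMSO) or compound at 0.5, 1.0 or 2.0 μM for 14 days, then colonies stained and counted against vehicle.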

The test system of data set [6] is VCaP. In words: Inhibition of BET bromodomain in human VCaP cells assessed as suppression of TMPRSS2 mRNA expression at 5 uM incubated for 48 hrs by SYBR green dye based qRT-PCR analysis. The class given is cell-based. A digest of the protocol:
as §1
A general note: In qPCR the cycle at which signal appears reflects the starting amount.

In the next data set the test system is PC-3. In words: Antiproliferative activity against AR-negative human PC-3 cells assessed as reduction in cell viability incubated for 96 hrs by cell-titer glo assay. The class given is functional, cell-based. The settings on record: PC-3, 96 h.
In data set [7] the test system is VCaP. In words: Inhibition of BET bromodomain in human VCaP cells assessed as suppression of ERG mRNA expression at 5 uM incubated for 48 hrs by SYBR green dye based qRT-PCR analysis. The class given is cell-based. An outline of the steps:
as §1

The subject of data set [8] is VCaP. In words: Inhibition of BET bromodomain in human VCaP cells assessed as suppression of PSA mRNA expression at 5 uM incubated for 48 hrs by SYBR green dye based qRT-PCR analysis. The class given is cell-based. A digest of the protocol: as §1
Another data set concerns HeLa. In words: Antiproliferative activity against human HeLa cells assessed as reduction in cell viability incubated for 72 hrs by cell-titer glo assay. The data set is classed as functional, cell-based.
Data set [9] relates to LNCaP. In words: Inhibition of BET bromodomain in human LNCaP cells transfected with Luc-tagged PSA and renilla luciferase assessed as reduction in PSA transcriptional activity measured after 24 hrs by dual luciferase reporter gene assay. The class given is cell-based. The conditions noted are these: dose 0.4-10 µM. An outline of the steps: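 LNCaP cells transfected with a PSA-luc reporter plasmid, then treated with vehicle or compound at 0.4, 2.0 or 10.0 µM; PSA transcriptional activity read by luciferase; mean ± s.e.m., n = 3; two-tailed Student's t-test.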
On the technique in general: Reporter assays use an easily measured gene product as a stand-in for the process of interest.

In a further data set the test system is HFL1. In words: Cytotoxicity against human HFL1 cells assessed as reduction in cell viability incubated for 72 hrs by cell-titer glo assay. The settings on record: HFL1, 72 h. The class given is cell-based.
For another data set, the system named is HT-29. In words: Antiproliferative activity against human HT-29 cells assessed as reduction in cell viability incubated for 120 hrs by cell-titer glo assay. The class given is functional, cell-based. The conditions noted are these: HT-29, 120 h.
The next data set deals with U2OS. In words: Antiproliferative activity against human U2OS cells assessed as reduction in cell viability incubated for 72 hrs by cell-titer glo assay. The class given is functional, cell-based.
The subject of data set [10] is VCaP. In words: Inhibition of BET bromodomain in human VCaP cells assessed as suppression of Myc mRNA expression at 5 uM incubated for 48 hrs by SYBR green dye based qRT-PCR analysis. The data set is classed as cell-based. A digest of the protocol:
as §1

Data set [11] deals with CWR22R. In words: Inhibition of colony formation in human 22Rv1 cells at 0.5 uM incubated for 14 days by crystal violet staining based assay. The data set is classed as functional, cell-based. The conditions noted are these: time 14.0 day. A digest of the protocol: (§2)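 22Rv1 cells cultured with vehicle (DMSO) or compound at 0.5, 1.0 or 2.0 µM for 14 days, then stained and colonies assessed.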

Data set [12] relates to LNCaP C4-2B. In words: Antitumor activity against human LNCaP C4-2B cells xenografted in CB17/IcrHSD-Prkdc-SCID mouse assessed as tumor growth inhibition at 50 mg/kg, ip administered 5 times per week for 25 days by caliper analysis. The data set is classed as functional. The conditions noted are these: 600 h, time 25 day, read-out: TGI. A digest of the protocol: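 C4-2B cells xenografted in mice; once tumours reached about 100 mm3, mice were randomized and given vehicle or compound at 50 mg/kg i.p. five times per week for 25 days; tumour volume (mean ± s.e.m.) and body weight tracked.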

In data set [13] the test system is CWR22R. In words: Inhibition of colony formation in human 22Rv1 cells incubated for 14 days by crystal violet staining based assay. The data set is classed as functional, cell-based. The conditions noted are these: dose 0.5-2 µM, time 14.0 day. A digest of the protocol:
as §2

As to `Cc1noc2ccc(-c3nc4ccc(N5CCOC[C@@H]5C)cc4n3CC3CCCCC3)cc12`, the inhibition result with 22Rv1 [1], in the data set on 22Rv1 [3], with LNCaP [4], in the data set on VCaP [6], with VCaP [7] and with VCaP [8] was “Active” in each case. Also, the inhibition result in the data set with VCaP [10] and in the data set on CWR22R [11] was “Active” in each case. In data set [2], the concentration peaked (Cmax) at 0.807 µg/mL. For the same molecule, the IC50 in the data set with DU-145 was greater than 6 µM; in the data set on PC-3, greater than 3 µM; with HeLa, greater than 5 µM; in the data set with HFL1, 15.9 µM; with HT-29, 0.4 µM; in the data set on U2OS it was greater than 5 µM. The inhibition entry in the data set on LNCaP C4-2B [5], with LNCaP [9] and in the data set on CWR22R [13] was “Dose-dependent effect” in each case. Besides, the inhibition in vivo at 50 mg/kg in the data set with LNCaP C4-2B [12] stood at 51%.

Regarding `COc1cc2onc(C)c2cc1NS(=O)(=O)c1cc(Br)ccc1OC`, the inhibition result in the data set on 22Rv1 [1], with 22Rv1 [3], in the data set on LNCaP [4], with VCaP [6], with VCaP [7] and in the data set on VCaP [8] was “Active” throughout. For the same molecule, the inhibition entry with VCaP [10] and in the data set with CWR22R [11] was “Active” each time. Also, the Cmax in data set [2] was determined as 1.39 µg/mL. Also, the 50% inhibitory concentration (IC50) was greater than 6 µM in the data set on DU-145; greater than 3 µM with PC-3; greater than 5 µM with HeLa; 18.2 µM in the data set on HFL1; 0.4 µM in the data set with HT-29; greater than 5 µM in the data set on U2OS. Further, the inhibition entry with LNCaP C4-2B [5], in the data set with LNCaP [9] and with CWR22R [13] was “Dose-dependent effect” each time. In addition, the inhibition in vivo at 50 mg/kg in the data set with LNCaP C4-2B [12] worked out at 70%.
